Assay results: ChEMBL document CHEMBL4354821, “Benzisothiazolinone Derivatives as Potent Allosteric Monoacylglycerol Lipase Inhibitors That Functionally Mimic Sulfenylation of Regulatory Cysteines” (J Med Chem, 2020)
The source made the active and inactive calls. The calls are words filed in the database; no cut-off is given here.

Key:
[1] = target: Monoglyceride lipase (Rattus norvegicus, UniProt Q8R431, C201A/C208A); experiment: Inhibition of recombinant rat MGL C201A/C208A mutant expressed in human HeLa cells using 2-oleoylglycerol as substrate preincubated for 10 mins followed by substrate addition and measured after 10 mins by LC-MS analysis
[2] = target: Monoglyceride lipase (Rattus norvegicus, UniProt Q8R431, C201A); experiment: Inhibition of recombinant rat MGL C201A mutant expressed in human HeLa cells using 2-oleoylglycerol as substrate preincubated for 10 mins followed by substrate addition and measured after 10 mins by LC-MS analysis; format: cell-based
[3] = target: T1, Monoglyceride lipase (Rattus norvegicus, UniProt Q8R431); experiment: Inhibition of recombinant rat MGL expressed in human HeLa cells using 2-oleoylglycerol as substrate preincubated for 10 mins followed by substrate addition and measured after 10 mins by LC-MS analysis; format: cell-based
T1 sequence (Q8R431 whole entry): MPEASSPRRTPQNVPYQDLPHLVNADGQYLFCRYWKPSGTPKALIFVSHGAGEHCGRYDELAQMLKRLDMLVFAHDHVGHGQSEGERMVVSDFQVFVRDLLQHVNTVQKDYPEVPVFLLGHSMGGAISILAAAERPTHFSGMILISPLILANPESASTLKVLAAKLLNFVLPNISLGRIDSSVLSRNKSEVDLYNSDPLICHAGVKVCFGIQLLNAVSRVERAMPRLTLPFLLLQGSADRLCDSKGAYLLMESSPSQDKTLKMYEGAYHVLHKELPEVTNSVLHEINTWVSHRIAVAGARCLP

[4] = target: Monoglyceride lipase (Rattus norvegicus, UniProt Q8R431, C208A); experiment: Inhibition of recombinant rat MGL C208A mutant expressed in human HeLa cells using 2-oleoylglycerol as substrate preincubated for 10 mins followed by substrate addition and measured after 10 mins by LC-MS analysis; format: cell-based
[5] = tested on: N2a; experiment: Protection against H2O2-induced toxicity in mouse Neuro2a cells assessed as reduction in LDH release at 1 uM preincubated for 30 mins followed by H2O2 challenge and measured after 24 hrs in presence of CB1 receptor antagonist rimonabant; format: functional, cell-based
How it was run: (§1)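 Neuro-2a cells seeded 5×10^3/well, after 24 h pretreated with agents 30 min, then H2O2 300 µM for 24 h; LDH release into medium measured by absorbance with cytotoxicity detection kit; mean ± SEM; t test or one-way ANOVA with Dunnett's.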

[6] = tested on: N2a; experiment: Protection against H2O2-induced toxicity in mouse Neuro2a cells assessed as reduction in LDH release at 1 uM preincubated for 30 mins followed by H2O2 challenge and measured after 24 hrs; format: functional, cell-based; how it was run: as §1
[7] = Tmax in C57BL6 mouse brain at 10 mg/kg, ip by LC-MS/MS analysis; format: ADME, organism-based
How it was run: (§2)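 Adult male C57/BL6 mice, n=4 per group, single 10 mg/kg i.p. dose, saline vehicle. Plasma and brain collected at set times after injection. Brains homogenized in acetonitrile with 0.1% formic acid and passed through lipid-removal cartridges. Compound quantified by LC-MS/MS on C18 with formic acid water/methanol step gradient; LOQ 0.1 ng/mL, linear 0.1-100.0 ng/mL.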

[8] = Drug metabolism in pH 7.4 phosphate buffered saline assessed as N-(2-phenylethyl)-2-[[2-(2-phenylethylcarbamoyl)phenyl]disulfanyl]benzamide formation at 100 uM measured after 60 mins in presence of N-(2-phenylethyl)-2-sulfanyl-benzamide by HR-MS analysis
How it was run: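 Compound 100 μM final (from 10 mM DMSO stock, 1% DMSO) with GSH 200 μM final in 10 mM PBS pH 7.4 at 37 °C; species quantified at t = 60 min by LC/UV (210/254 nm) and HR-MS (Orbitrap, ESI); mean ± SEM, n = 3-4.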

[9] = Ratio of drug level in brain to plasma of C57BL6 mouse at 10 mg/kg, ip by LC-MS/MS analysis; format: ADME, organism-based; how it was run: as §2
[10] = Tmax in C57BL6 mouse plasma at 10 mg/kg, ip by LC-MS/MS analysis; format: ADME, organism-based; how it was run: as §2
[11] = tested on: Mus musculus; experiment: In vivo inhibition of MGL in C57BL6 mouse assessed as increase in 2-AG level at 10 mg/kg, ip measured after 2 hrs by LC-MS/MS analysis; format: functional, organism-based
How it was run: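 Adult male C57/BL6 mice, n=4 per group, single 10 mg/kg i.p. dose, saline vehicle; brains collected 2 h post-injection; lipids extracted from homogenate and 2-AG measured by LC-MS (triple quadrupole, ESI positive, isocratic C18); two-tailed t test or ANOVA with Dunnett's.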

[12] = Glutathione reactivity in pH 7.4 phosphate buffered saline assessed as GSH-adduct formation by measuring oxidized GSH level at 100 uM measured after 60 mins by HR-MS analysis; format: ADME; settings: buffer, pH 7.4, 1 h
How it was run: (§3)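 BTZ 100 µM final (from 10 mM DMSO stock, 1% DMSO final) with GSH 200 µM final in 10 mM PBS pH 7.4 at 37.0 °C; sampled at 60 min (steady state). GSH, GSSG and BTZ quantified by LC/UV (210 nm for GSH/GSSG, 254 nm for BTZ) against PBS standard curves; products identified by HR-MS (Orbitrap). Mean ± SEM, n = 3-4.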

[13] = Glutathione reactivity in pH 7.4 phosphate buffered saline assessed as GSH-adduct formation by measuring GSH level at 100 uM measured after 60 mins by HR-MS analysis; format: ADME; settings: buffer, pH 7.4, 1 h; how it was run: as §3
[14] = Glutathione reactivity in pH 7.4 phosphate buffered saline assessed as GSH-adduct formation by measuring parent compound level at 100 uM measured after 60 mins by HR-MS analysis; format: ADME; settings: buffer, pH 7.4, 1 h, BLD = below limit of detection; how it was run: as §3

Sequence of Monoglyceride lipase (Rattus norvegicus, UniProt Q8R431, C201A) (Q8R431 whole entry C201A): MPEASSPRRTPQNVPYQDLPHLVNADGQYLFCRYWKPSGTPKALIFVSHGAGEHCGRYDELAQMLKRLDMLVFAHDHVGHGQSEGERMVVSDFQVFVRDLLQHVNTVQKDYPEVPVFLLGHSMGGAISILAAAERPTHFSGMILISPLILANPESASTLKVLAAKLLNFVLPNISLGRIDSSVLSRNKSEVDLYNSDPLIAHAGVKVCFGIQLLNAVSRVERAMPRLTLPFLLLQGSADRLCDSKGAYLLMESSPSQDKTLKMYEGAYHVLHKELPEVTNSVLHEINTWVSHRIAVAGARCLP
Sequence of Monoglyceride lipase (Rattus norvegicus, UniProt Q8R431, C208A) (Q8R431 whole entry C208A): as the sequence (Q8R431 whole entry C201A) above, with A201C, C208A counted along it
Sequence of Monoglyceride lipase (Rattus norvegicus, UniProt Q8R431, C201A/C208A) (Q8R431 whole entry C201A/C208A): as the sequence (Q8R431 whole entry C201A) above, with C208A counted along it

Compound | IC50 [3] [nM] | further results
O=c1c2ccccc2sn1NCCCCCNn1sc2ccccc2c1=O | 11.5 | IC50 [1]: 1460 nM; IC50 [2]: 230 nM; IC50 [4]: 220 nM
O=c1c2cc([N+](=O)[O-])ccc2sn1CCc1ccccc1 | 163 | 
O=c1c2ccccc2sn1NCc1ccccc1 | 19.5 | IC50 [1]: 782 nM; IC50 [2]: 54.4 nM; IC50 [4]: 44.9 nM
COc1ccc2sn(CCc3ccccc3)c(=O)c2c1 | 568 | 
O=c1c2ccccc2sn1CCCCCCN1CCCCC1 | 195 | 
CN(Cc1ccccc1)n1sc2ccccc2c1=O | 189 | 
Cn1sc2ccccc2c1=O | 59.5 | 
O=C(Oc1ccc([N+](=O)[O-])cc1)N1CCC(C(O)(c2ccc3c(c2)OCO3)c2ccc3c(c2)OCO3)CC1 |  | Activity [5]: inactive; Activity [6]: Active
COC(=O)c1ccc(CNn2sc3ccccc3c2=O)cc1 | 93.9 | 
O=c1c2ccccc2sn1CCc1cccc2ccccc12 | 21.8 | 
O=C(O)c1ccc(CNn2sc3ccccc3c2=O)cc1 | 278 | 
Cc1cccc2c(=O)n(CCc3ccccc3)sc12 | 13100 | 
O=c1c2ccccc2sn1CCc1ccccc1 |  | Tmax [7]: 15 min; Activity [5]: inactive; Drug metabolism [8]: Metabolite detected; BPR [9]: 4.5%; Tmax [10]: 15 min; inhibition [11]: Active; Activity [12]: 61.8%; Activity [13]: 73.4 µM; Activity [14]: Bld; Activity [6]: Active
O=c1c2ccccc2sn1NCc1ccc(-c2ccccc2)cc1 | 322 | 
O=c1ccsn1CCc1ccccc1 | 759 | 
O=c1c2ccccc2sn1C1CCCCC1 | 55.5 | 
O=c1c2ccccc2sn1NCCCCCCNn1sc2ccccc2c1=O | 16.8 | IC50 [1]: 2080 nM; IC50 [2]: 114 nM; IC50 [4]: 82.7 nM
O=c1[nH]sc2ccccc12 | 306 | 
O=c1c2ccc(O)cc2sn1CCc1ccccc1 | 2550 | 
COc1ccc2c(=O)n(CCc3ccccc3)sc2c1 | 512 | 
O=c1c2ccc([N+](=O)[O-])cc2sn1CCc1ccccc1 | 238 | 
O=c1c2cc(O)ccc2sn1CCc1ccccc1 | 135 | 
O=c1c2ccccc2sn1CCc1ccc2ccccc2c1 | 54.2 | 
